Test results reported in ChEMBL document CHEMBL5154665, “Design, synthesis, biochemical evaluation, radiolabeling and in vivo imaging with high affinity class-IIa histone deacetylase inhibitor for molecular imaging and targeted therapy” (Eur J Med Chem, 2022).
pIC50: −log10 of the molar value.

Tests used:
[1] = target: T1, Class 1 histone deacetylase (Homo sapiens, UniProt Q13547+O15379+Q92769+Q9BY41); assay: Inhibition of HDAC class 1 in human PANC-1 cells using TFA-lysine as fluorogenic substrate by fluorescence microplate reader assay; assay type: cell-based
[2] = target: T2, Histone deacetylase 11 (Homo sapiens, UniProt Q96DB2); assay: Inhibition of recombinant human HDAC11 using fluorogenic substrate by fluorescence microplate reader assay
T2 sequence (Q96DB2 whole entry): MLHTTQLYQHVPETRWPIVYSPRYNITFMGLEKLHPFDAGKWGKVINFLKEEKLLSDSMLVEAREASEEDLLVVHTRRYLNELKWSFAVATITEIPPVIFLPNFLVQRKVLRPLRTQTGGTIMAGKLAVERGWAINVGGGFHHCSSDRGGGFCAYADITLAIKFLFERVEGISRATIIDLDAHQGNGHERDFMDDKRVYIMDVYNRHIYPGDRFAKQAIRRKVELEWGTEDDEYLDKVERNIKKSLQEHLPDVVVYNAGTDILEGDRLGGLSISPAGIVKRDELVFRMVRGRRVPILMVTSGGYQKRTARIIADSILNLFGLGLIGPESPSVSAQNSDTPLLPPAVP
Outline: (§1)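 Recombinant human HDAC isoforms were tested at 9 inhibitor dilutions in commercial fluorogenic enzyme kits, per the manufacturer's protocol. For class IIa enzymes, deacetylation of a TFA-lysine substrate lets trypsin release a fluorophore, read on a microplate reader. IC50 came from a nonlinear fit of % HDAC activity inhibition against compound concentration.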

[3] = target: Histone deacetylase 4 (Homo sapiens, UniProt P56524); assay: Inhibition of recombinant human HDAC4 using fluorogenic substrate by fluorescence microplate reader assay; outline: as §1
[4] = target: Histone deacetylase 3 (Homo sapiens, UniProt O15379); assay: Inhibition of recombinant human HDAC3 using fluorogenic substrate by fluorescence microplate reader assay; outline: as §1
[5] = target: Histone deacetylase 1 (Homo sapiens, UniProt Q13547); assay: Inhibition of recombinant human HDAC1 using fluorogenic substrate by fluorescence microplate reader assay; outline: as §1
[6] = target: T3, Protein deacetylase HDAC6 (Homo sapiens, UniProt Q9UBN7); assay: Inhibition of recombinant human HDAC6 using fluorogenic substrate by fluorescence microplate reader assay; outline: as §1
T3 sequence (Q9UBN7 whole entry): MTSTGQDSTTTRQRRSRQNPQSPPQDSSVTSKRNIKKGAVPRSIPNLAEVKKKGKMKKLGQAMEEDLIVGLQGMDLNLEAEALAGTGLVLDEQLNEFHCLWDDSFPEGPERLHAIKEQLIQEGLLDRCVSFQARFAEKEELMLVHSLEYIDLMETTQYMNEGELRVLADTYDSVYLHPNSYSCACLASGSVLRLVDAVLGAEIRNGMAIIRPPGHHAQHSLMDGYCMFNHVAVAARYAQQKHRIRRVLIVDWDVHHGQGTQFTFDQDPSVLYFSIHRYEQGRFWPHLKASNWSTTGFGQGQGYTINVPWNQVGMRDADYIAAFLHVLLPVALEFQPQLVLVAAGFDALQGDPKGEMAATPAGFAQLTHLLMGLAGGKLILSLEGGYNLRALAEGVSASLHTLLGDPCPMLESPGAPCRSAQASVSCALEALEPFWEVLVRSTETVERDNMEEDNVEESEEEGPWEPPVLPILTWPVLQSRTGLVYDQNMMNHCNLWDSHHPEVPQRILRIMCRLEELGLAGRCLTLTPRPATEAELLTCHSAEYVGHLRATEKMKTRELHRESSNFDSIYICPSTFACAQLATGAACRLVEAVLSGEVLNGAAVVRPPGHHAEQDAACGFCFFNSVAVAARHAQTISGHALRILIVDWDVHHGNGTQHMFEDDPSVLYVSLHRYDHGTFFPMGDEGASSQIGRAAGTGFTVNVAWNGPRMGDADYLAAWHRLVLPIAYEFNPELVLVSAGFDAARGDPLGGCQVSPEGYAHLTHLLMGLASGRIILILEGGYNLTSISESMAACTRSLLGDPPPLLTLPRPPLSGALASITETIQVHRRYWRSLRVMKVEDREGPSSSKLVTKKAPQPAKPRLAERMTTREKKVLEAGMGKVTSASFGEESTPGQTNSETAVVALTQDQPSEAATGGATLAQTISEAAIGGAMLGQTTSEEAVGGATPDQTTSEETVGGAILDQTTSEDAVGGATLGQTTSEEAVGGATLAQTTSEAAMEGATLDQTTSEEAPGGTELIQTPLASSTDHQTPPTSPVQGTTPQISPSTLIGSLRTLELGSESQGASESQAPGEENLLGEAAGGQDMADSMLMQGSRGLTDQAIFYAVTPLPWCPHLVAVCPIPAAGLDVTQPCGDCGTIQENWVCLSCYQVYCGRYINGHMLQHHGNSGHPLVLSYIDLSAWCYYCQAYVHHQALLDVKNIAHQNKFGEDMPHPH

[7] = target: Histone deacetylase 9 (Homo sapiens, UniProt Q9UKV0); assay: Inhibition of recombinant human HDAC9 using fluorogenic substrate by fluorescence microplate reader assay; outline: as §1
[8] = target: T1, Class 1 histone deacetylase; assay: Inhibition of HDAC class 1 in human L3.6pl cells using TFA-lysine as fluorogenic substrate by fluorescence microplate reader assay; assay type: cell-based
[9] = Inhibition of HDAC class 2b in human L3.6pl cells using TFA-lysine as fluorogenic substrate by fluorescence microplate reader assay; assay type: cell-based
[10] = Inhibition of HDAC class 2b in human PANC-1 cells using TFA-lysine as fluorogenic substrate by fluorescence microplate reader assay; assay type: cell-based
[11] = Inhibition of HDAC class 2a in human HT-29 cells using Boc-Lys-TFA as substrate incubated for 3 hrs by microplate reader assay; assay type: cell-based; conditions: HT-29, 3 h

Chain of Histone deacetylase 4 (P56524 whole entry): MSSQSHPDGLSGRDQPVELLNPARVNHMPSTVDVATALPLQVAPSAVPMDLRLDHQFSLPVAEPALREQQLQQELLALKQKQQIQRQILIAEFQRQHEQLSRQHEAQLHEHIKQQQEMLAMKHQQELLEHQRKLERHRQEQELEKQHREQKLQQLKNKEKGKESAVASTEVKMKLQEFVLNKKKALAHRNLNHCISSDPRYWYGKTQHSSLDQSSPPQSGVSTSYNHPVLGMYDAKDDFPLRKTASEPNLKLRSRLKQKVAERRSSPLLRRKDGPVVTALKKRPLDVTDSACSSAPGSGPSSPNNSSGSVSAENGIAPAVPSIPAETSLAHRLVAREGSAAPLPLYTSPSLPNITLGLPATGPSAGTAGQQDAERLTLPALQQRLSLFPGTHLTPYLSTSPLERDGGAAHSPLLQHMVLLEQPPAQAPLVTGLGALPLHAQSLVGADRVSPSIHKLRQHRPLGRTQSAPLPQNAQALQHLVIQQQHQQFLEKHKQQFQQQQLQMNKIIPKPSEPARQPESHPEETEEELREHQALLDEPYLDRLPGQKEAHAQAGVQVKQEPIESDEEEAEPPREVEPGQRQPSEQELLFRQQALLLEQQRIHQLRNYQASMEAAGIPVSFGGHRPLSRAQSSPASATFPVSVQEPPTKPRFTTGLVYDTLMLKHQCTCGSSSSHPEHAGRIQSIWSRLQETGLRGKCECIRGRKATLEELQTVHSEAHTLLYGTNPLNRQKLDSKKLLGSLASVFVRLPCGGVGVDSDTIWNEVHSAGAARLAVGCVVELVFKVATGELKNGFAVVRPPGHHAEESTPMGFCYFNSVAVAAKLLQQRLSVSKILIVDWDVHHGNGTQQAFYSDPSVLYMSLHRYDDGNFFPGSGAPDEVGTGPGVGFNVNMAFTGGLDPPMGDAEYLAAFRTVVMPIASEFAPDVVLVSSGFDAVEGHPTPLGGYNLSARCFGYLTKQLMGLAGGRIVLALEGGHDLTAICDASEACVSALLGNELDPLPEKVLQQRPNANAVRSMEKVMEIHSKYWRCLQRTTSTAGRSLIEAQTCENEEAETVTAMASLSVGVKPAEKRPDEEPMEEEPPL
Chain of Histone deacetylase 3 (O15379 whole entry): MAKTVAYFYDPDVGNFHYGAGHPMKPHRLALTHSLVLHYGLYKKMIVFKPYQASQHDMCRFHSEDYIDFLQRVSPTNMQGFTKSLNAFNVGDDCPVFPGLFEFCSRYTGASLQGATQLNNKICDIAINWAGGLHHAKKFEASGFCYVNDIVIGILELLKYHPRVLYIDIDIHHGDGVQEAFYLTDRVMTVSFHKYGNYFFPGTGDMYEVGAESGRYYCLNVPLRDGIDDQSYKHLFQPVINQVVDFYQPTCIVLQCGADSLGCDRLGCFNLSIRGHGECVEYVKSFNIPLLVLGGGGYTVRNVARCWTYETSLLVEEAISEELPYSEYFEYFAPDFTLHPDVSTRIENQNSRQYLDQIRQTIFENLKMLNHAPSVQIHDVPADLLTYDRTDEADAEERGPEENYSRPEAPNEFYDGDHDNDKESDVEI
Chain of Histone deacetylase 9 (Q9UKV0 whole entry): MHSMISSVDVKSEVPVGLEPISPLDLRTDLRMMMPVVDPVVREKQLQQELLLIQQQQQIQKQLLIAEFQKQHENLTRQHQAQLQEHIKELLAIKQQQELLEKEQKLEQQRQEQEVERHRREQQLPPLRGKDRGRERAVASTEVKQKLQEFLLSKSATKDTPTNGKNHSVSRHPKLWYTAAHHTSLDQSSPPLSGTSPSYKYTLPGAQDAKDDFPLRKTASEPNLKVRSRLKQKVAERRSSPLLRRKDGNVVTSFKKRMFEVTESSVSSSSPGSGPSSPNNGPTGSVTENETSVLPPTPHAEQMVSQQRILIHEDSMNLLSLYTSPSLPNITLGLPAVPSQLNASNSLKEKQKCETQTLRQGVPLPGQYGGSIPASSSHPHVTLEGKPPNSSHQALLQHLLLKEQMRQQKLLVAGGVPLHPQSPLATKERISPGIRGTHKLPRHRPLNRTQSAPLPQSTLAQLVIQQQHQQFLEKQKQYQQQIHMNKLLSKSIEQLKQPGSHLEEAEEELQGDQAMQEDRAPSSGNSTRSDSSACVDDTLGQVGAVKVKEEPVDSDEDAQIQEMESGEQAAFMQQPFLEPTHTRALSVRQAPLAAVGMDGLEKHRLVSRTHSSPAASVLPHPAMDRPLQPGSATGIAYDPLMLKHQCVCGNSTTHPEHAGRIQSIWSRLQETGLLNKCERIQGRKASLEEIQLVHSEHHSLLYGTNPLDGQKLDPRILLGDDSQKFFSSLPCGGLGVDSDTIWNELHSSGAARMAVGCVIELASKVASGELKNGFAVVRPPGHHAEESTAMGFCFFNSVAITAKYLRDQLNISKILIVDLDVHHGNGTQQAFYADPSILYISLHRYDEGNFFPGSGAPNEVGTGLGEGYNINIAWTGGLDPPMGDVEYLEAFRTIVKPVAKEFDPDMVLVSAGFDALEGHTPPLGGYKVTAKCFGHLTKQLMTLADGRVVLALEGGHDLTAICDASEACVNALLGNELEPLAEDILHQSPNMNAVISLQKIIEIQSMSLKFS
Chain of Histone deacetylase 1 (Q13547 whole entry): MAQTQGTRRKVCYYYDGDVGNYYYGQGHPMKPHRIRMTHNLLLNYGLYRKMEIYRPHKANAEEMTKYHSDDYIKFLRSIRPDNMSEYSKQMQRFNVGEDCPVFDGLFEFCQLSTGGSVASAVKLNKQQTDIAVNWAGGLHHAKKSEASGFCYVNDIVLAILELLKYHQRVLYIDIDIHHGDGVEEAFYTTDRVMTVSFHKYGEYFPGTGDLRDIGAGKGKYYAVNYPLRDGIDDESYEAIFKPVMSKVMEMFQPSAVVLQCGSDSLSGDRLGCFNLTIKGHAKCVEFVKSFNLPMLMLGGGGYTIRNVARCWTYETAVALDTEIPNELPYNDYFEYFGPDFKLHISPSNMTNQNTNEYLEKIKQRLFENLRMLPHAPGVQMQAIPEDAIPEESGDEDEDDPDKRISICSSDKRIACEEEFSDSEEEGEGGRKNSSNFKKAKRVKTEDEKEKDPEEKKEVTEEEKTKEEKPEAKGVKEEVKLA

`CC(C)(CNC(=O)c1cccc(-c2noc(C(F)(F)F)n2)c1)c1coc(-c2ccccc2)n1` gave an IC50 [1] of over 5 µM, a pIC50 [2] of under 5.30 and a pIC50 [3] of 6.89. It also gave a pIC50 [4] of under 5.30, a pIC50 [5] of under 5.30 and a pIC50 [6] of under 5.30. The pIC50 [7] was 8.62, the IC50 [8] was over 5 µM and the pIC50 [9] was under 5.30. For the same compound, the pIC50 [10] was under 5.30 and the pIC50 [11] was 6.00.
